Experimental findings from ChEMBL document CHEMBL4411328, “Synthesis and Structural/Functional Characterization of Selective M14 Metallocarboxypeptidase Inhibitors Based on Phosphinic Pseudopeptide Scaffold: Implications on the Design of Specific Optical Probes” (J Med Chem, 2019) are described below.

The target in one assay is T1, Carboxypeptidase A2 (Homo sapiens, UniProt P48052).
T1 sequence (P48052 whole entry): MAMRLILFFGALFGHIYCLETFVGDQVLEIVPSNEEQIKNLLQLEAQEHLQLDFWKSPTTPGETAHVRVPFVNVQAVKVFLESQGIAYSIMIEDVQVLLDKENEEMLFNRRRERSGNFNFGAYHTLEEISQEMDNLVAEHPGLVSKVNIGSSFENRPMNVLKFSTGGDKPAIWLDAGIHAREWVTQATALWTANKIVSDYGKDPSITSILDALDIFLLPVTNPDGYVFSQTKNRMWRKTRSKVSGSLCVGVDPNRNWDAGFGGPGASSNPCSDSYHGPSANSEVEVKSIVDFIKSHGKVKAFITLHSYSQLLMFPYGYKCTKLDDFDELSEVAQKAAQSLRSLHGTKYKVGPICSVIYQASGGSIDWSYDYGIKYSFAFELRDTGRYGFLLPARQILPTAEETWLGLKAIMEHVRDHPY
Briefly: Inhibition of human CPA2 using AAFP as substrate preincubated for 45 mins to 2 hrs measured at 30 sec intervals for 15 mins by UV/vis-spectrophotometry. Put shortly:
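hCPA2 was used at 3.0x10-8 M with AAFP substrate at 1.0x10-4 M, read at 355 nm, in 20 mM Tris-HCl pH 7.5, 500 mM NaCl, 1% DMSO, 0.05% Brij-35. After a 45 min preincubation at 37 °C, initial rates were followed at 30 sec intervals for 15 min, in triplicate. Kiapp was fitted by the tight-binding equation.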

The target of another assay is T2, Carboxypeptidase A4 (Homo sapiens, UniProt Q9UI42).
T2 sequence (Q9UI42 whole entry): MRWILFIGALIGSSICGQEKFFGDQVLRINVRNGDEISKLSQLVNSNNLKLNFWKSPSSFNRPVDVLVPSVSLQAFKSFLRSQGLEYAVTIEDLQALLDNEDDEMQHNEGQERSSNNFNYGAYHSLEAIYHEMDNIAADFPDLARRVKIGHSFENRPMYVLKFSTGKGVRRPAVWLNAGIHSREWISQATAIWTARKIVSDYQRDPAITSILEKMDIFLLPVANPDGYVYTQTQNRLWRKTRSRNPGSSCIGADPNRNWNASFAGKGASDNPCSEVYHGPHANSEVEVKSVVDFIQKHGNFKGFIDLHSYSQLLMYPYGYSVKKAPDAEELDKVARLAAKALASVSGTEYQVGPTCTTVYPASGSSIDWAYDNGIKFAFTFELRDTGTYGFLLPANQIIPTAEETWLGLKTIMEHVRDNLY
Briefly: Inhibition of human CPA4 using AAFP as substrate preincubated for 45 mins to 2 hrs measured at 30 sec intervals for 15 mins by UV/vis-spectrophotometry. Put shortly: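 Enzyme was hCPA4 at 4.3x10-8 M, with 1.0x10-4 M AAFP and detection at 355 nm. Inhibitor and enzyme were preincubated 45 min at 37 °C, then initial velocities were taken over 15 min (30 sec reads), in triplicate. Kiapp was obtained from the tight-binding fit.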

Assay [1] addresses T3, Carboxypeptidase B (Homo sapiens) (UniProt P15086).
T3 sequence (whole entry): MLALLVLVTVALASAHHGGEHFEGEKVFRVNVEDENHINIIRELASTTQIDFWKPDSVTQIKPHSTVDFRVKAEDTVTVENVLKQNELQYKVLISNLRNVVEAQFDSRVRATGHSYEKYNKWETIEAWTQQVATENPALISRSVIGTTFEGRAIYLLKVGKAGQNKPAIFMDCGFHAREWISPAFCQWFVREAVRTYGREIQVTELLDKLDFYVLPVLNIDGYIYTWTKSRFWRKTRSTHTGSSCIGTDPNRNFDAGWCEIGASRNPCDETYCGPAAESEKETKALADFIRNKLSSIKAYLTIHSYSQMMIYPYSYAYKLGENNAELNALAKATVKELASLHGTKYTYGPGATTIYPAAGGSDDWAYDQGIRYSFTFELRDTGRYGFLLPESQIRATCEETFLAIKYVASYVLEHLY
Briefly: Inhibition of human CPB1 at 1 nM to 1 mM using AAFA as substrate preincubated for 45 mins to 2 hrs measured at 30 sec intervals for 15 mins by UV/vis-spectrophotometry. In short, it runs like this:
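hCPB1 was used at 6.0x10-9 M with 1.0x10-4 M AAFA, read at 355 nm. After 45 min preincubation with inhibitor at 37 °C, residual activity at varied inhibitor concentrations was followed for 15 min at 30 sec intervals, in triplicate. Kiapp was fitted with the tight-binding equation.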

Activity calls are given as the source filed them. No cut-off for these calls is given here.

The Ki is a measure of affinity in units of concentration, obtained from inhibition or displacement. For `CC(=O)N[C@@H](CCCCN)C(=O)N[C@@H](C)P(=O)(O)C[C@@H](CCc1ccccc1)C(=O)O`, the Ki came out at 2.4 nM on Carboxypeptidase A2 and 25.4 nM on Carboxypeptidase A4. Moreover, the inhibition entry in assay [1] is “inactive”.

In the case of `CC(=O)N[C@@H](CC(C)C)C(=O)N[C@@H](C)P(=O)(O)C[C@@H](CCc1ccccc1)C(=O)O`, the Ki at Carboxypeptidase A2 is 0.7 nM; at Carboxypeptidase A4 it was 3.3 nM. Also, the inhibition entry in assay [1] was “inactive”.

In the case of `CC(=O)N[C@@H](CC(C)C)C(=O)N[C@@H](Cc1ccccc1)P(=O)(O)C[C@@H](CCc1ccccc1)C(=O)O`, the Ki at Carboxypeptidase A2 came out at 0.2 nM; at Carboxypeptidase A4, 1.9 nM. Moreover, the inhibition result in assay [1] was “inactive”.

As to `CC(=O)N[C@@H](CO)C(=O)N[C@@H](C)P(=O)(O)C[C@@H](CCc1ccccc1)C(=O)O`, the figures for the Ki on Carboxypeptidase A2 and at Carboxypeptidase A4 were 13.8 nM and 60.6 nM, respectively. For the same molecule, in assay [1], the inhibition entry is “inactive”.

Take `CC(=O)NCCOCCOCC(=O)N[C@@H](Cc1ccc(O)cc1)C(=O)N[C@@H](C)P(=O)(O)C[C@@H](CCc1ccccc1)C(=O)O`: the Ki was 5.7 nM at Carboxypeptidase A2 and 3.5 nM at Carboxypeptidase A4. In addition, the inhibition result in assay [1] was “inactive”.

Take `C[C@H](NC(=O)[C@H](Cc1ccc(O)cc1)NC(=O)COCCOCCN)P(=O)(O)C[C@@H](CCc1ccccc1)C(=O)O`: the Ki on Carboxypeptidase A2 turned out to be 7.8 nM; on Carboxypeptidase A4, 5.4 nM. For the same molecule, the inhibition entry in assay [1] was “inactive”.

Consider `CC(=O)N[C@@H](CCC(=O)O)C(=O)N[C@@H](C)P(=O)(O)C[C@@H](CCc1ccccc1)C(=O)O`, for which the results for the Ki at Carboxypeptidase A2 and at Carboxypeptidase A4 were 4.6 nM and 38.6 nM, respectively. Further, the inhibition result in assay [1] was “inactive”.

Consider `CC(=O)N[C@@H](Cc1ccc(O)cc1)C(=O)N[C@@H](C)P(=O)(O)C[C@@H](CCc1ccccc1)C(=O)O`, for which the Ki came out at 1.7 nM at Carboxypeptidase A2 and 2.6 nM at Carboxypeptidase A4. The inhibition result in assay [1] was “inactive”.

With `C[C@H](NC(=O)[C@H](Cc1ccc(O)cc1)NC(=O)COCCOCCNC(=O)CCOCCOCCOCCNC(=O)CCc1ccc(C(=C\C=C2\N(CCCCS(=O)(=O)O)c3ccc4c(S(=O)(=O)[O-])cc(S(=O)(=O)O)cc4c3C2(C)C)/C=C/C2=[N+](CCCCS(=O)(=O)O)c3ccc4c(S(=O)(=O)O)cc(S(=O)(=O)O)cc4c3C2(C)C)cc1)P(=O)(O)C[C@@H](CCc1ccccc1)C(=O)O`, the Ki at Carboxypeptidase A2 worked out at 5.3 nM; on Carboxypeptidase A4, 5.7 nM. In addition, in assay [1], the inhibition result was “inactive”.

Regarding `CC(=O)N1CCC[C@H]1C(=O)N[C@@H](C)P(=O)(O)C[C@@H](CCc1ccccc1)C(=O)O`, the results for the Ki on Carboxypeptidase A2 and at Carboxypeptidase A4 were 3.2 nM and 7.5 nM, respectively. Further, the inhibition entry in assay [1] was “inactive”.
